The values below come from ChEMBL document CHEMBL1681781, “Structure based design and syntheses of amino-1H-pyrazole amide derivatives as selective Raf kinase inhibitors in melanoma cells” (Bioorg Med Chem, 2011).

Molecules are shown by their SMILES. Calls of active or inactive are those of the source. The calls are words filed in the database; no cut-off is given here.

Experiment [1] deals with HS27. As to the kind of experiment: Antiproliferative activity against human HS27 cells assessed as growth inhibition after 24 hrs by MTT assay. As to conditions: HS27, 24 h. Type of experiment: functional.
Experiment [2] relates to A375P. Kind of experiment: (§1) Antiproliferative activity against human A375P cells assessed as growth inhibition after 24 hrs by MTT assay. It is filed as functional. The gist of the method: (§2)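 A375P cells kept in DMEM with 10% FBS and 1% penicillin/streptomycin at 37 °C under 5% CO2. Cells lifted with 0.05% trypsin–0.02% EDTA, seeded at 5 × 10^3 cells/well and left 24 h before dosing. Test compounds given as a 3-fold serial dilution over 12 points. Viability read by MTT reduction, absorbance at 590 nm.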

The target of experiment [3] is RAF proto-oncogene serine/threonine-protein kinase (Homo sapiens, UniProt P04049). As to the kind of experiment: Inhibition of C-Raf assessed as [33P]gamma-ATP incorporation into substrate after 40 mins by scintillation counting. The gist of the method: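 Human C-RAF (5–10 mU) in 25 mM Tris pH 7.5, 0.02 mM EGTA, 10 mM Mg acetate, with 0.66 mg/mL myelin basic protein as substrate and [γ-33P]ATP. Reaction started by adding the Mg-ATP mix and run 40 min at room temperature. Stopped with 3% phosphoric acid, spotted on P30 filtermat, washed in 75 mM phosphoric acid and methanol, then scintillation counted.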
RAF proto-oncogene serine/threonine-protein kinase, sequence (P04049 whole entry): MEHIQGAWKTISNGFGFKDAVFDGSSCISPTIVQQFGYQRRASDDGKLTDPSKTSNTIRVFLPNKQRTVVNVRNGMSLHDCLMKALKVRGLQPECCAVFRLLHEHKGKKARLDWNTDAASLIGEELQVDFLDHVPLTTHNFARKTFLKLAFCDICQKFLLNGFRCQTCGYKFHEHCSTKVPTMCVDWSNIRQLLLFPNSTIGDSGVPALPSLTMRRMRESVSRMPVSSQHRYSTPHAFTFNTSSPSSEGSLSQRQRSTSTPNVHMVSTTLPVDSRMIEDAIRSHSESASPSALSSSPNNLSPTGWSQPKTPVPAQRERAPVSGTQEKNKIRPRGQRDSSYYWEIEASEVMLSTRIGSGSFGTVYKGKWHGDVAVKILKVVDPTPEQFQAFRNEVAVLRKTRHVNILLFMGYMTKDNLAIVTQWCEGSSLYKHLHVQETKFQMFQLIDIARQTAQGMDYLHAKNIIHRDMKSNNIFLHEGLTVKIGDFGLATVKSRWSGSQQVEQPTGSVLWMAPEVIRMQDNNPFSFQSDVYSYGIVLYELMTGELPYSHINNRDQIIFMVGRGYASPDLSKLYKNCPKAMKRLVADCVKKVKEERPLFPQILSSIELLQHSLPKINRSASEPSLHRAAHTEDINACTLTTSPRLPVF

The subject of experiment [4] is Serine/threonine-protein kinase B-raf (Homo sapiens), P15056 [V600E]. Kind of experiment: Inhibition of B-Raf V600E mutant.
Experiment [5] is described as follows: as §1. It is filed as functional. The gist of the method:
as §2

Experiment [6] addresses Serine/threonine-protein kinase mTOR (Homo sapiens, UniProt P42345). Kind of experiment: inhibition of mTOR.

Serine/threonine-protein kinase B-raf (Homo sapiens), P15056 [V600E], sequence (P15056 whole entry V600E): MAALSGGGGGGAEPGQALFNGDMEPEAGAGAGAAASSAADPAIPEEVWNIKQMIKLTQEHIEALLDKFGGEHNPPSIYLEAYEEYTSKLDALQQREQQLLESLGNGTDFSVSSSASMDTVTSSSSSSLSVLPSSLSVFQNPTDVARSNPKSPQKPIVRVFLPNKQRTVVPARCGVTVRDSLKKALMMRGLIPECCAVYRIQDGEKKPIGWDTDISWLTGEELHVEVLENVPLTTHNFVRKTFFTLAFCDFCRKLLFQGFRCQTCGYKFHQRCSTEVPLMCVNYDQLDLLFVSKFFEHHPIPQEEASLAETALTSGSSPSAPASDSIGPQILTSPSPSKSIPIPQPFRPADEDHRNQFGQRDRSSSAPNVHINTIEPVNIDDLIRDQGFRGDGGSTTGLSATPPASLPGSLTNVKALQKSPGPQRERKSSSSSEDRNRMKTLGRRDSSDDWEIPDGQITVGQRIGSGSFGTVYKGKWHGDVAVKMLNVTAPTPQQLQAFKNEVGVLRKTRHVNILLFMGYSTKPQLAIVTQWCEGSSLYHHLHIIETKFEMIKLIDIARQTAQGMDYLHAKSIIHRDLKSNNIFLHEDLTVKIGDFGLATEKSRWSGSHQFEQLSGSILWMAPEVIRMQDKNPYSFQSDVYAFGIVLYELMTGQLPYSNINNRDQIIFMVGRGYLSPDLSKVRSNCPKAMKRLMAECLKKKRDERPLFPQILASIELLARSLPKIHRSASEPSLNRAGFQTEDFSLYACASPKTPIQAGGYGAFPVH

For `COc1ccc(Cn2ncc(NC(=O)c3cc(NC(=O)c4ccc(-c5cc(C(F)(F)F)ccc5Cl)o4)ccc3C)c2N)cc1`, the GI50 in experiment [1] is over 30 µM. The GI50 entry in experiment [2] is “inactive”.

As for `COc1ccc(Cn2ncc(NC(=O)c3ccc(NC(=O)Nc4ccc(Cl)cc4)cc3C)c2N)cc1`, in experiment [1], the concentration for 50% growth inhibition (GI50) was over 30 µM. The GI50 result in experiment [2] is “inactive”.

On to `COc1ccc(Cn2ncc(NC(=O)c3cc(NC(=O)c4cccc(C(F)(F)F)c4)ccc3C)c2N)cc1`, for which the GI50 is over 30 µM in experiment [1] and 5.53 µM in experiment [5]. The half-maximal inhibitory concentration (IC50) in experiment [3] was found to be 0.0224 µM. The inhibition entry in experiment [4] is “inactive”.

In turn, `O=c1cc(N2CCOCC2)oc2c(-c3ccccc3)cccc12` [LY-294002] registered an IC50 in experiment [6] of 3.02 µM.

Take `COc1ccc(Cn2ncc(NC(=O)c3cc(NC(=O)Nc4cc(Cl)c(Cl)cc4Cl)ccc3C)c2N)cc1`: the GI50 is over 30 µM in experiment [1] and 11.4 µM in experiment [5].

Consider `COc1ccc(Cn2ncc(NC(=O)c3ccc(NC(=O)c4cc(C)on4)cc3C)c2N)cc1`, for which the 50% growth inhibitory concentration (GI50) in experiment [1] is over 30 µM. Besides, the GI50 entry in experiment [2] was “inactive”.

In the case of `COc1ccc(Cn2ncc(NC(=O)c3ccc(NC(=O)c4cnn(-c5ccccc5)c4C(F)(F)F)cc3C)c2N)cc1`, the 50% growth inhibitory concentration (GI50) in experiment [1] was over 30 µM. For the same molecule, the GI50 result in experiment [2] is “inactive”.

On to `COc1ccc(Cn2ncc(NC(=O)c3cc(NC(=O)Nc4ccc(C(F)(F)F)cc4)ccc3C)c2N)cc1`, for which the concentration for 50% growth inhibition (GI50) in experiment [1] and in experiment [5] was over 30 µM in each case.

On to `CNC(=O)c1cc(Oc2ccc(NC(=O)Nc3ccc(Cl)c(C(F)(F)F)c3)cc2)ccn1` [SORAFENIB], for which, in experiment [5], the GI50 was 5.58 µM.

For the molecule `COc1ccc(Cn2ncc(NC(=O)c3cc(NC(=O)Nc4cc(C)no4)ccc3C)c2N)cc1`, the GI50 in experiment [1] is over 30 µM. For the same molecule, the GI50 result in experiment [2] was “inactive”.

On to `COc1ccc(Cn2ncc(NC(=O)c3ccc(NC(=O)Nc4nccc(C(F)(F)F)n4)cc3C)c2N)cc1`, for which the 50% growth inhibitory concentration (GI50) in experiment [1] was over 30 µM. For the same molecule, the GI50 result in experiment [2] was “inactive”.

Consider `COc1ccc(Cn2ncc(NC(=O)c3ccc(NC(=O)Nc4cccc(C(F)(F)F)c4)cc3C)c2N)cc1`, for which the GI50 in experiment [1] and in experiment [5] was over 30 µM in each case.

Consider `Cc1ccc(NC(=O)Nc2ccc(Cl)c(C(F)(F)F)c2)cc1C(=O)Nc1cnn(Cc2ccccc2)c1N`, for which the 50% growth inhibitory concentration (GI50) in experiment [1] is over 30 µM; in experiment [5] it was 15.9 µM.

For the molecule `COc1ccc(Cn2ncc(NC(=O)c3cc(NC(=O)c4ncc(-c5ccncc5)s4)ccc3C)c2N)cc1`, the GI50 in experiment [1] is over 30 µM. Moreover, the GI50 entry in experiment [2] is “inactive”.

Take `COc1ccc(Cn2ncc(NC(=O)c3ccc(NC(=O)Nc4ccc(Cl)c(C(F)(F)F)c4)cc3C)c2N)cc1`: the results for the GI50 in experiment [1] and in experiment [5] were over 30 µM and 33.2 µM, respectively. The IC50 in experiment [3] was 8.32 µM. The inhibition result in experiment [4] was “inactive”.

As to `COc1ccc(Cn2ncc(NC(=O)c3cc(NC(=O)Nc4ccc(C(F)(F)F)cc4C(F)(F)F)ccc3C)c2N)cc1`, the GI50 in experiment [1] was over 30 µM. The GI50 entry in experiment [2] is “inactive”.

In the case of `COc1ccc(Cn2ncc(NC(=O)c3ccc(NC(=O)Nc4ccc(Cl)c(Cl)c4)cc3C)c2N)cc1`, the concentration for 50% growth inhibition (GI50) in experiment [1] is over 30 µM; in experiment [5], 4.12 µM.

For `O=C1Nc2ccc(I)cc2C1=Cc1cc(Br)c(O)c(Br)c1`, the IC50 in experiment [4] stood at 0.00386 µM.

For the molecule `COc1ccc(Cn2ncc(NC(=O)c3cc(NC(=O)c4ccnc(Cl)c4)ccc3C)c2N)cc1`, the GI50 in experiment [1] was over 30 µM. For the same molecule, the GI50 entry in experiment [2] is “inactive”.

Take `COc1ccc(Cn2ncc(NC(=O)c3ccc(NC(=O)c4cc(-c5ccc(Cl)cc5)on4)cc3C)c2N)cc1`: the GI50 in experiment [1] is over 30 µM; in experiment [5], 24.9 µM.

As to `COc1ccc(Cn2ncc(NC(=O)c3ccc(NC(=O)Nc4cc(N5CCOCC5)cc(C(F)(F)F)c4)cc3C)c2N)cc1`, the GI50 is over 30 µM in experiment [1] and 51.5 µM in experiment [5].

As for `COc1ccc(Cn2ncc(NC(=O)c3cc(NC(=O)NC4CCCCC4)ccc3C)c2N)cc1`, in experiment [1], the concentration for 50% growth inhibition (GI50) is over 30 µM. Also, the GI50 entry in experiment [2] was “inactive”.

Take `COc1ccc(Cn2ncc(NC(=O)c3cc(NC(=O)c4ccc([N+](=O)[O-])c(C(F)(F)F)c4)ccc3C)c2N)cc1`: the values for the 50% growth inhibitory concentration (GI50) in experiment [1] and in experiment [5] were over 30 µM and 27.9 µM, respectively.

Consider `COc1ccc(Cn2ncc(NC(=O)c3ccc(NC(=O)Nc4cc(C(F)(F)F)ccc4N4CCOCC4)cc3C)c2N)cc1`, for which the concentration for 50% growth inhibition (GI50) was over 30 µM in experiment [1] and over 100 µM in experiment [5].

For the molecule `COc1ccc(Cn2ncc(NC(=O)c3ccc(NC(=O)c4cnccn4)cc3C)c2N)cc1`, the 50% growth inhibitory concentration (GI50) in experiment [1] is over 30 µM. Besides, the GI50 result in experiment [2] was “inactive”.

For the molecule `COc1ccc(Cn2ncc(NC(=O)c3ccc(NC(=O)c4cc5ccccc5o4)cc3C)c2N)cc1`, the 50% growth inhibitory concentration (GI50) in experiment [1] and in experiment [5] was over 30 µM in each case.

In the case of `COc1ccc(Cn2ncc(NC(=O)c3ccc(NC(=O)Nc4cc(-n5cnc(C)c5)cc(C(F)(F)F)c4)cc3C)c2N)cc1`, the 50% growth inhibitory concentration (GI50) in experiment [1] was over 30 µM; in experiment [5], 5.71 µM.

In the case of `COc1ccc(Cn2ncc(NC(=O)c3ccc(NC(=O)Nc4cccc(Cl)c4)cc3C)c2N)cc1`, the figures for the GI50 in experiment [1] and in experiment [5] were over 30 µM and 36.5 µM, respectively.

As for `COc1ccc(Cn2ncc(NC(=O)c3cc(NC(=O)Nc4cccc(Cl)c4)ccc3C)c2N)cc1`, the 50% growth inhibitory concentration (GI50) in experiment [1] is over 30 µM; in experiment [5] it was 0.21 µM.

Take `COc1ccc(Cn2ncc(NC(=O)c3cc(NC(=O)Nc4ccc(Cl)cc4)ccc3C)c2N)cc1`: the GI50 in experiment [1] was over 30 µM; in experiment [5] it was 8.73 µM.

For the molecule `COc1ccc(Cn2ncc(NC(=O)c3cc(NC(=O)Nc4c(Cl)cccc4Cl)ccc3C)c2N)cc1`, the GI50 in experiment [1] is over 30 µM. In experiment [2], the GI50 entry is “inactive”.

`COc1ccc(Cn2ncc(NC(=O)c3cc(NC(=O)c4cc(-n5cnc(C)c5)cc(C(F)(F)F)c4)ccc3C)c2N)cc1`: the concentration for 50% growth inhibition (GI50) is over 30 µM in experiment [1] and 11.3 µM in experiment [5].

Turning to `COc1ccc(Cn2ncc(NC(=O)c3cc(NC(=O)c4cc(-c5ccc(Cl)cc5)on4)ccc3C)c2N)cc1`, the 50% growth inhibitory concentration (GI50) in experiment [1] was over 30 µM; in experiment [5], 1.39 µM.

For the molecule `COc1ccc(Cn2ncc(NC(=O)c3cc(NC(=O)c4cc(N5CCN(C)CC5)cc(C(F)(F)F)c4)ccc3C)c2N)cc1`, the GI50 in experiment [1] is over 30 µM; in experiment [5], 4.51 µM. The IC50 in experiment [3] worked out at 0.24 µM. For the same molecule, the inhibition entry in experiment [4] was “inactive”.

Regarding `COc1ccc(Cn2ncc(NC(=O)c3ccc(NC(=O)c4cc5ccccc5s4)cc3C)c2N)cc1`, the GI50 in experiment [1] and in experiment [5] was over 30 µM throughout.

Consider `COc1ccc(Cn2ncc(NC(=O)c3cc(NC(=O)c4cnn(-c5ccc(Cl)cc5)c4C(F)(F)F)ccc3C)c2N)cc1`, for which the concentration for 50% growth inhibition (GI50) in experiment [1] and in experiment [5] was over 30 µM in each case.
